How the values were obtained:
[1] = tested on: Human immunodeficiency virus 1; assay: Antiviral activity against HIV1 NL4-3 harboring L10F/M46I/I54V/V82A amino acid substitution in protease encoding region infected in human MT4 cells assessed as inhibition of p24 Gag protein production selected at 1 uM of Lopinavir by ELISA; format: functional, organism-based; conditions: Human immunodeficiency virus 1, NL4-3, MT4
In short: (§1)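 Cell-free passage used day-7 supernatants. Variants were then tested in MT-4 cells (10^5/ml) with 100 TCID50s, with or without drug, at 37°C. Day-7 p24 Gag was read by chemiluminescent immunoassay; EC50 vs drug-free control; triplicate.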

[2] = tested on: Human immunodeficiency virus 1; assay: Antiviral activity against HIV1 NL4-3 harboring L10F/V32I/M46I/I54M//A71V/I84V amino acid substitution in protease encoding region infected in human MT4 cells assessed as inhibition of p24 Gag protein production selected at 5 uM of amprenavir by ELISA; format: functional, organism-based; conditions: Human immunodeficiency virus 1, NL4-3, MT4; in short: as §1
[3] = tested on: Human immunodeficiency virus 1; assay: Ratio of EC50 for HIV1 A harboring L10I/I15V/E35D/N37E/K45R/I54V/L63P/A71V/V82T/L90M/I93L/C95F in protease encoding region to EC50 for HIV1 ERS104pre; format: functional
[4] = tested on: Human immunodeficiency virus 1; assay: Ratio of EC50 for HIV1 C harboring L10I/I15V/K20R/L24I/M36I/M46L/I54V/I62V/L63P/K70Q/V82A/L89M in protease encoding region to EC50 for HIV1 ERS104pre; format: functional
[5] = tested on: Human immunodeficiency virus; assay: Antiviral activity against HIV1 LAI infected in human MT2 cells after 7 days by MTT assay; format: functional, organism-based; conditions: Human immunodeficiency virus 1, LAI, MT2, 168 h
[6] = tested on: Human immunodeficiency virus 1; assay: Antiviral activity against HIV1 MOKW infected in human PHA-PBC assessed as inhibition of p24 Gag protein production by ELISA; format: functional, organism-based; conditions: Human immunodeficiency virus 1, MOKW
In short: (§2)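 Phytohemagglutinin-stimulated PBMs (10^6/ml) infected with 50 TCID50s of each primary isolate, cultured with or without drug in 10-fold serial dilutions. On day 7, supernatant p24 Gag was measured by automated chemiluminescent enzyme immunoassay. […] Triplicate.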

[7] = tested on: Human immunodeficiency virus 1; assay: Ratio of EC50 for HIV1 NL4-3 harboring L10F/M46I/I54V/V82A amino acid substitution in protease encoding region to EC50 for HIV1 NL4-3; format: functional
In short: (§3)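 MT-4 cells (10^5/ml) infected with 100 TCID50s of PI-selected HIV-1NL4-3 variants or the parental strain, with or without serial drug concentrations, at 37°C. Day 7 supernatant p24 Gag measured by chemiluminescent enzyme immunoassay. […] Triplicate. Ratio is variant EC50 over wild-type EC50.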

[8] = tested on: Human immunodeficiency virus 1; assay: Ratio of EC50 for HIV1 NL4-3 harboring L10F/L33F/M46I/I47V/Q58E/V82I/I84V/I85V amino acid substitution in protease encoding region to EC50 for HIV1 NL4-3; format: functional; in short: as §3
[9] = tested on: Human immunodeficiency virus 1; assay: Antiviral activity against HIV1 JSL harboring L10I/L24I/L33F/E35D/M36I/N37S/M46L/I54V/R57K/I62V/L63P/A71V/G73S/82A in protease encoding region infected in human PHA-PBC assessed as inhibition of p24 Gag protein production by ELISA; format: functional, organism-based; conditions: Human immunodeficiency virus 1, JSL; in short: as §2
[10] = tested on: Human immunodeficiency virus 1; assay: Antiviral activity against HIV1 NL4-3 harboring L10I/G48V/I54V/L90M amino acid substitution in protease encoding region infected in human MT4 cells assessed as inhibition of p24 Gag protein production selected at 5 uM of saquinavir by ELISA; format: functional, organism-based; conditions: Human immunodeficiency virus 1, NL4-3, MT4
In short: as §1, with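 “HIV-1NL4-3 (500 TCID50s) was passaged in MT-4 cells, starting at 0.01–0.03 µM PI and raising the drug generally two- to threefold as virus propagated. Cell-free” for “Cell-free”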

[11] = tested on: Human immunodeficiency virus 1; assay: Ratio of EC50 for HIV1 MM harboring L10I/K43T/M46L/I54V/L63P/A71V/V82A/L90M/Q92K in protease encoding region infected to EC50 for HIV1 ERS104pre; format: functional
[12] = tested on: Human immunodeficiency virus 1; assay: Antiviral activity against HIV1 G harboring L10I/V11I/T12E/I15V/L19I/R41K/M46L/L63P/A71T/V82A/L90M in protease encoding region infected in human PHA-PBC assessed as inhibition of p24 Gag protein production by ELISA; format: functional, organism-based; conditions: Human immunodeficiency virus 1, G; in short: as §2
[13] = tested on: Human immunodeficiency virus 1; assay: Ratio of EC50 for HIV1 B harboring L10I/I15V/E35D/N37E/K45R/I54V/L63P/A71V/V82T/L90M/I93L/C95F in protease encoding region to EC50 for HIV1 ERS104pre; format: functional
[14] = tested on: Human immunodeficiency virus 1; assay: Antiviral activity against HIV1 C harboring L10I/I15V/K20R/L24I/M36I/M46L/I54V/I62V/L63P/K70Q/V82A/L89M in protease encoding region infected in human PHA-PBC assessed as inhibition of p24 Gag protein production by ELISA; format: functional, organism-based; conditions: Human immunodeficiency virus 1, C; in short: as §2
[15] = tested on: Human immunodeficiency virus 1; assay: Antiviral activity against HIV1 NL4-3 harboring L10F/L33F/M46I/I47V/Q58E/V82I/I84V/I85V amino acid substitution in protease encoding region infected in human MT4 cells assessed as inhibition of p24 Gag protein production selected at 5 uM of GRL-02031 by ELISA; format: functional, organism-based; conditions: Human immunodeficiency virus 1, NL4-3, MT4; in short: as §1
[16] = tested on: Human immunodeficiency virus 1; assay: Ratio of EC50 for HIV1 NL4-3 harboring L23I/K43I/M46I/I50L/G51A/A71V amino acid substitution in protease encoding region to EC50 for HIV1 NL4-3; format: functional; in short: as §3
[17] = tested on: Human immunodeficiency virus 1; assay: Antiviral activity against HIV1 B harboring L10I/I15V/E35D/N37E/K45R/I54V/L63P/A71V/V82T/L90M/I93L/C95F in protease encoding region infected in human PHA-PBC assessed as inhibition of p24 Gag protein production by ELISA; format: functional, organism-based; conditions: Human immunodeficiency virus 1, B; in short: as §2
[18] = tested on: Human immunodeficiency virus 1; assay: Antiviral activity against HIV1 ERS104pre infected in human PHA-PBC assessed as inhibition of p24 Gag protein production by ELISA; format: functional, organism-based; conditions: Human immunodeficiency virus 1, ERS104pre
In short: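 Phytohemagglutinin-stimulated PBMs (10^6/ml) infected with 50 TCID50s of each primary isolate, cultured with or without drug in 10-fold serial dilutions. On day 7, supernatant p24 Gag was measured by automated chemiluminescent enzyme immunoassay. Triplicate.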

[19] = tested on: Human immunodeficiency virus 1; assay: Antiviral activity against HIV1 NL4-3 harboring M46I/V82F/I84V amino acid substitution in protease encoding region infected in human MT4 cells assessed as inhibition of p24 Gag protein production selected at 5 uM of ritonavir by ELISA; format: functional, organism-based; conditions: Human immunodeficiency virus 1, NL4-3, MT4
In short: as §1, with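 “HIV-1NL4-3 (500 TCID50s) was passaged in MT-4 cells, starting at 0.01–0.03 µM PI and raising the drug generally two- to threefold as virus propagated. Cell-free” for “Cell-free”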

[20] = tested on: Human immunodeficiency virus 1; assay: Ratio of EC50 for HIV1 NL4-3 harboring L10I/G48V/I54V/L90M amino acid substitution in protease encoding region to EC50 for HIV1 NL4-3; format: functional; in short: as §3
[21] = Cytotoxicity against human MT2 cells by MTT assay; format: cell-based

SMILES | EC50 [1] | EC50 [2] | Ratio EC50 [3] | Ratio EC50 [4] | EC50 [5] | EC50 [6] | Ratio EC50 [7] | Ratio EC50 [8] | EC50 [9] | EC50 [10] | Ratio EC50 [11] | EC50 [12] | Ratio EC50 [13] | EC50 [14] | EC50 [15] | Ratio EC50 [16] | EC50 [17] | EC50 [18] | EC50 [19] | Ratio EC50 [20] | other results
Cc1c(O)cccc1C(=O)N[C@@H](CSc1ccccc1)[C@H](O)CN1C[C@H]2CCCC[C@H]2C[C@H]1C(=O)NC(C)(C)C | 510 nM | 170 nM | 21 | 23 | 23 nM | 23 nM | 28 | 1 | > 1000 nM | 320 nM | >63 | 230 nM | >63 | 360 nM | 11 nM | 12 | > 1000 nM | 16 nM | 240 nM | 18 | 
COc1ccc(S(=O)(=O)N(C[C@@H]2CCC(=O)N2)C[C@@H](O)[C@H](Cc2ccccc2)NC(=O)O[C@@H]2C[C@@H]3CCO[C@@H]3C2)cc1 | 38 nM | 37 nM | 1 | 1 | 28 nM | 26 nM | 2 | >43 | 43 nM | 140 nM | 2 | 28 nM | 1 | 27 nM | > 1000 nM | 1 | 29 nM | 27 nM | 77 nM | 6 | CC50 [21]: > 100 µM
CC(C)(C)NC(=O)[C@@H]1C[C@@H]2CCCC[C@@H]2CN1C[C@@H](O)[C@H](Cc1ccccc1)NC(=O)[C@H](CC(N)=O)NC(=O)c1ccc2ccccc2n1 | 33 nM | 16 nM | 11 | 4 | 14 nM | 4 nM | 4 | 1 | 320 nM | > 1000 nM | 30 | 27 nM | 33 |  | 8 nM | 4 | 300 nM | 9 nM | 10 nM | >125 | CC50 [21]: 9.9 µM
CC(C)CN(C[C@@H](O)[C@H](Cc1ccccc1)NC(=O)O[C@H]1CCOC1)S(=O)(=O)c1ccc(N)cc1 | 320 nM | > 1000 nM | 6 | 9 | 33 nM | 15 nM | 11 | 8 | 660 nM | 210 nM | 16 | 230 nM | 12 | 220 nM | 210 nM | 6 | 310 nM |  | 430 nM | 8 | CC50 [21]: > 100 µM
CC(C)(C)NC(=O)[C@@H]1CN(Cc2cccnc2)CCN1C[C@@H](O)C[C@@H](Cc1ccccc1)C(=O)N[C@H]1c2ccccc2C[C@H]1O.O | > 1000 nM | 220 nM | >48 | >48 | 44 nM | 19 nM | >71 | 3 | > 1000 nM | > 1000 nM | >48 | 340 nM | >48 | > 1000 nM | 44 nM | 24 | > 1000 nM |  | 300 nM | >71 | 

— ChEMBL document CHEMBL1649117, “GRL-02031, a novel nonpeptidic protease inhibitor (PI) containing a stereochemically defined fused cyclopentanyltetrahydrofuran potent against multi-PI-resistant human immunodeficiency virus type 1 in vitro” (Antimicrob Agents Chemother, 2009)
